This is a sample that favours compounds with a hit; in the whole collection about 2.9% have one here.
UBC13 inh – human UBC13 polyubiquitination inhibition; UBC13 polyubiquitin chain formation, TR-FRET; inhibition, % at 20 µM; actives 0.47% (n = 330,000); in the data active = inhibition above about 45%, passing the limit was not always enough
Target sequence (P61088 whole entry, looked up): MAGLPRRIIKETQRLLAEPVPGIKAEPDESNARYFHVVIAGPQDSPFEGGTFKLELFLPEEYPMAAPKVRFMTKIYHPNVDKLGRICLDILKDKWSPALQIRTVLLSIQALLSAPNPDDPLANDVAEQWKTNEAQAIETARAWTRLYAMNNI
MEKK2wt PB1 HTS – raises or lowers MEK5 binding to wildtype human MEKK2 PB1 domain; binding response (% of control), % at 10 µM; actives 1.1% (n = 290,000); Q9Y2U5; bead flow cytometry, Alexa488-MEK5 binding to MEKK2 WT; actives lie on both sides; in the data active = binding response below about 67% or above about 130%
MEKK2 mut-MEK5 – signal of MEK5 binding to mutant human MEKK2 PB1 domain | bead flow cytometry, Alexa488-MEK5 binding to MEKK2 mutant | percent response, % at 10 µM | actives 0.35% (n = 290,000) | AID 1530; in the data active = percent response above about 24%, passing the limit was not always enough
Apaf1 inhib – inhibitors of human Apaf-1 apoptosome; O14727; reconstituted apoptosome caspase-3 activity, DEVD-Rh110 fluorescence; inhibition, % at 20 µM; actives 0.71% (n = 330,000); AID 489030; active = inhibition of at least 40% at 20 µM;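 note: plate controls were DMSO wells for no effect and DEVD-CHO caspase inhibitor wells for full effect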
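Assay system: Apoptosome proteins | Medium: pH 7.5 Hepes buffer with CHAPS, BSA, DTT | Also added: Cytochrome c and DEVD-Rh110 substrate | Times: 30 min plus 50 min, RT | Detection: Rhodamine 110 fluorescence at Ex 480/Em 540 nm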
MEKK3 PB1 HTS – MEKK3-MEK5 PB1 interaction, increase or decrease. bead-based flow cytometry, Alexa488-MEK5 binding to MEKK3; actives lie on both sides; 0 = blocked by unlabeled MEK5, 100 = vehicle. binding response (% of control), % at 10 µM. actives 1.4% (n = 290,000);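 active = binding response more than 3 SD above or below the average of its plate-row segment, actives on both sides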;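 note: Alexa488 bead fluorescence after subtracting the streptavidin-only scavenger bead signal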
Target sequence (Q99759 whole entry, looked up): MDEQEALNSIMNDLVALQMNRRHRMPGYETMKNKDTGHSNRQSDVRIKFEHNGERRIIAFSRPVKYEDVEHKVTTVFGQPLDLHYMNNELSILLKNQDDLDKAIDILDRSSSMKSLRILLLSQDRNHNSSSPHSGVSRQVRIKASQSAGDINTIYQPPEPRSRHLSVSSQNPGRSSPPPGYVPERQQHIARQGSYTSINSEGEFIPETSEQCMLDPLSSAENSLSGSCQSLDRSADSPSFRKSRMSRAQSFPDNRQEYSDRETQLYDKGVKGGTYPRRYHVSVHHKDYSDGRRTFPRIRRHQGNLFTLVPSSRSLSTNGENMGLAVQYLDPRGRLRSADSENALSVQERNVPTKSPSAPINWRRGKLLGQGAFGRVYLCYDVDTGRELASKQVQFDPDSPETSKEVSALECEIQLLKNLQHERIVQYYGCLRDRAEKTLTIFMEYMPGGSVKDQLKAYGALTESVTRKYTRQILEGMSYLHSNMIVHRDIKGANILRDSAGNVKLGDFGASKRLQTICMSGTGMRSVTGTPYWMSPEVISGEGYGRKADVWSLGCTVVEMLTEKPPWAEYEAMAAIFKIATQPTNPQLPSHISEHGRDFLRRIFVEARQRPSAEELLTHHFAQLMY
MEKK2wt confirm – raises or lowers MEK5 binding to wildtype human MEKK2, retest | shares compounds with MEKK3 PB1 HTS | binding response (% of control), % at 10 µM | bead flow cytometry, Alexa488-MEK5 binding to MEKK2 WT; actives lie on both sides | actives 2.4% (n = 5,900); in the data active = binding response below about 16% or above about 210%; inactive = in between
MEKK2mut-MEK5 – signal of MEK5 binding to mutant human MEKK2, retest; shares compounds with MEKK3 PB1 HTS; bead flow cytometry, Alexa488-MEK5 binding to MEKK2 mutant; percent response, % at 10 µM; actives 2% (n = 5,900); AID 1893; in the data active = percent response mostly above about 71%, no sharp cut-off; inactive = mostly below about 38%;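 note: higher means compound restores mutant binding toward wildtype level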
MEKK3-MEK5 inh – confirmation of inhibitors of MEK5 binding to human MEKK3; shares compounds with MEKK3 PB1 HTS; bead flow cytometry, Alexa488-MEK5 binding to MEKK3; active compounds read low; binding response (% of control), % at 10 µM; actives 1.8% (n = 5,900); AID 1894;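 active = binding response below 72% of control, or above a set upper limit, though filed actives all read lower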;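 note: 100% = DMSO only wells and 0% = binding blocked by excess unlabeled MEK5; lower values mean stronger disruption of MEK5 binding to MEKK3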
Numbers without * were called inactive; x = not tested or not shown; [ ] = dose if it differs, or a comment.

SMILES | UBC13 inh | MEKK2wt PB1 HTS | MEKK2 mut-MEK5 | Apaf1 inhib | MEKK3 PB1 HTS | MEKK2wt confirm | MEKK2mut-MEK5 | MEKK3-MEK5 inh
COC(=O)C1=C(C)Nc2nnnn2C1c1cc(OC)ccc1OC (centres undefined) | 4.2 | 98.0 | -1.0 | -0.8 | 99.0 | x | x | x
CC(=O)Nc1nc(-c2ccccc2)c(-c2ccccc2)o1 | 3.6 | 97.0 | -2.0 | 4.7 | 97.0 | x | x | x
CC(C)CNCC(=O)N1c2ccccc2Sc2ccccc21 | 0.7 | 1.0*[inhibitor] | -42.0 | 1.3 | 2.0*[inhibitor] | 71.0 | -9.0 | 91.0
Cc1ccc2[nH]c3c(N4CCN(Cc5ccccc5)CC4)ncnc3c2c1 | 12.5 | 105.0 | 1.0 | 17.4 | 111.0 | x | x | x
CCN(CC)CC#CCC(O)(c1ccccc1)C1CCCC1 (centres undefined) | 7.1 | 46.0*[inhibitor] | -2.0 | -0.2 | 95.0 | 116.0 | 4.0 | 106.0
O=C(COc1ccc(Br)cc1CNCCc1ccccc1)NCc1ccccc1 | 6.6 | 145.0* | 6.0 | -5.5 | 100.0 | 150.0 | 35.0 | 112.0
CC1(C)CC(NC(=O)Cc2ccccc2[N+](=O)[O-])CC(C)(C)N1 | -3.9 | 108.0 | 1.0 | -7.7 | 142.0* | 102.0 | 7.0 | 100.0
Cc1ccc(C(C)C)c(OCCNCCc2ccccc2)c1 | 21.5 | 160.0* | 9.0 | 27.1 | 112.0 | 98.0 | -4.0 | 99.0
O=C(Nc1cccc(Cl)c1)Nc1cc(S(=O)(=O)N2CCCCC2)ccc1Cl | -13.1 | 131.0 | 78.0* | 4.5 | 102.0 | 124.0 | 1.0 | 103.0
CC(=O)Nc1ccc(NC(=O)CSc2nnc(NC(=O)Cc3ccc(F)cc3)s2)cc1 | -1.8 | 102.0 | 7.0 | -8.2 | 102.0 | x | x | x
O=C(CNc1cc(S(=O)(=O)N2CCCC2)ccc1OCC(F)(F)F)Nc1ccc(SC(F)F)cc1 | 5.8 | 115.0 | 1.0 | -11.7 | 144.0* | 90.0 | -13.0 | 100.0
CC1C=CCC2C(=O)N(c3ccc(OC(=O)c4ccco4)cc3)C(=O)C12 (centres undefined) | -2.2 | 134.0 | 7.0 | -1.4 | 161.0* | 111.0 | 6.0 | 106.0
CCc1nnc(NC(=O)CN2C(=O)/C(=C/c3cc(OC)c(OC)c(OC)c3)SC2=S)s1 | -15.6 | 95.0 | 1.0 | 9.0 | 159.0* | 88.0 | -5.0 | 100.0
COC(=O)c1ccccc1S(=O)(=O)NNC(=O)Nc1ccccc1 | 3.1 | 106.0 | 3.0 | -5.1 | 103.0 | x | x | x
CSc1nc2ccccc2n1CC(=O)Nc1ccccc1 | 2.2 | 97.0 | -2.0 | -4.0 | 92.0 | x | x | x
COc1ccc(OC)c(NC(=O)c2ccc(-c3cccs3)cc2)c1 | -2.3 | 100.0 | -4.0 | -1.3 | 106.0 | x | x | x
O=C(NC(=S)N1CCCCC1CO)c1cc(Br)ccc1Cl (centres undefined) | 5.6 | x | x | -10.0 | x | x | x | x
O=C(CCC(=O)CCN1CCCCC1)CCN1CCCCC1 | 15.8 | 175.0* | 32.0 | 14.4 | 102.0 | 136.0 | 14.0 | 97.0
CCc1cccc(CC)c1NC(=S)/C(=C(\[O-])c1ccc(Cl)s1)[n+]1ccccc1 | -17.2 | 98.0 | 0.0 | 14.9 | 98.0 | x | x | x
COc1ccccc1OCCC(=O)OCC(=O)Nc1ccc(Br)cc1 | 13.2 | 108.0 | 1.0 | 0.9 | 134.0* | 102.0 | 2.0 | 103.0
O=C(CS(=O)CC(=O)N(c1ccccc1)C(C(=O)NC1CCCC1)c1cccs1)Nc1ccc(F)cc1 (centres undefined) | -0.4 | 100.0 | 3.0 | 6.1 | 101.0 | x | x | x
Cc1ccc(SCCC(=O)NCC2CCCO2)cc1 (centres undefined) | -5.2 | 1.0*[inhibitor] | -39.0 | 6.2 | 2.0*[inhibitor] | 96.0 | 1.0 | 102.0
O=C(c1ccc(Cl)cc1)c1ccc(CN2C(=O)c3ccccc3C2=O)o1 | 12.2 | 2.0*[inhibitor] | -16.0 | 12.3 | 2.0*[inhibitor] | 103.0 | 4.0 | 106.0
CCOc1ccc(OCc2cccc(C(=O)Nc3ccc(CN4CCCCC4)cc3)c2)cc1 | 30.3 | 161.0* | 6.0 | 10.2 | 113.0 | 138.0 | 43.0 | 107.0
COc1cccc(C(=O)N2CCN(Cc3ccccc3Br)CC2)c1 | -11.3 | 97.0 | -1.0 | 6.0 | 96.0 | x | x | x
SMILES | UBC13 inh | MEKK2wt PB1 HTS | MEKK2 mut-MEK5 | Apaf1 inhib | MEKK3 PB1 HTS | MEKK2wt confirm | MEKK2mut-MEK5 | MEKK3-MEK5 inh
Cc1sc(NC(=O)CSc2nnc(N)s2)c(C#N)c1C | 8.4 | 92.0 | -8.0 | 2.3 | 94.0 | x | x | x
COC(=O)c1cc(C)sc1NC(=O)CSc1ncccn1 | -1.6 | 111.0 | 10.0 | 9.3 | 106.0 | x | x | x
Cc1cc(C)nc(SCc2cc(=O)c(OC(=O)c3ccc(Br)o3)co2)n1 | 5.0 | 109.0 | 1.0 | 1.3 | 128.0* | 100.0 | -8.0 | 99.0
COc1ccc(NC(=O)CSCC(=O)N(C)Cc2ccc3c(c2)OCCO3)cc1 | -0.6 | x | x | 12.7 | x | x | x | x
COCCn1c(SCc2ccc(OC)c(F)c2)nc2ccccc2c1=O | 6.9 | 134.0 | 7.0 | 11.5 | 156.0* | 101.0 | 2.0 | 103.0
CCS(=O)(=O)N1CCN(c2ccc([N+](=O)[O-])c(NC(C)c3ccccc3)c2)CC1 (centres undefined) | -20.4 | 102.0 | 5.0 | 15.6 | 103.0 | x | x | x
Cn1nc(C(=O)Nc2ccc(Br)cc2)cc1C(=O)Nc1ccc(Br)cc1 | -6.9 | 107.0 | 4.0 | 2.2 | 103.0 | x | x | x
Cn1c(OCc2cccnc2)nc2c1c(=O)n(Cc1ccc(F)cc1)c(=O)n2C | 7.8 | 78.0 | -30.0 | -6.6 | 71.0*[inhibitor] | 99.0 | -2.0 | 104.0
CCOC(=O)/C(=N/Nc1ccccc1)Sc1nnnn1-c1ccc(C)cc1 | -2.4 | 105.0 | 4.0 | 4.5 | 129.0* | 100.0 | -2.0 | 97.0
Cc1ccc(S(=O)(=O)N2CCN(C(=O)COC(=O)c3cnc(C)cn3)CC2)c(C)c1 | -4.3 | x | x | -2.1 | x | x | x | x
CCOC(=O)c1cc(C#N)c(SCC(=O)c2cc(C#N)c(SC)nc2C)[nH]c1=O | -1.3 | 80.0 | -14.0 | 16.4 | 74.0*[inhibitor] | 102.0 | -4.0 | 101.0
CCC1CCCCN1CCCNC(=O)C1CCN(S(=O)(=O)N2CCCCC2)CC1 (centres undefined) | 3.8 | 118.0 | 2.0 | 11.4 | 105.0 | x | x | x
c1ccc(CN2CCN(c3nc(NCc4ccco4)c4ccccc4n3)CC2)cc1 | 22.4 | 168.0* | 29.0 | 12.9 | 112.0 | 167.0 | 46.0 | 111.0
COC(=O)CN(C#N)c1nc(C)cc(C)n1 | 2.3 | 112.0 | 1.0 | -3.8 | 133.0* | 102.0 | -1.0 | 102.0
COC(=O)CSc1ncnc2c1sc1nc(N3CCOCC3)c3c(c12)CCCC3 | 0.0 | 95.0 | 0.0 | 33.2 | 93.0 | x | x | x
COc1ccccc1NC(=O)C(=O)N/N=C/c1ccc([N+](=O)[O-])s1 | x | 60.0*[inhibitor] | -21.0 | x | 63.0*[inhibitor] | 120.0 | 10.0 | 103.0
